An excerpt weighted towards active compounds, which were near 0.62% of everything screened.
ABCB1 block – inhibitors of human ABCB1 transporter, ABCG2 counter-screen. P08183. 190,000 tested, 0.067% active. CCRF-Adr cells, JC-1 efflux, flow cytometry. AID 1326. inhibition, % at 6.6 µM; in the data active = inhibition above about 40%;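 also: 0% = vehicle and 100% = reference inhibitor; higher value means more JC-1 retained so stronger ABCB1 efflux block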
ABCG2 inh – blocks JC-1 efflux by human ABCG2 transporter | IgMXP3 cells, flow cytometry | AID 1325 | 190,000 tested, 0.1% active | inhibition, % at 6.6 µM | Q9UNQ0;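 active = inhibition above 80%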;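 also: 0% = DMSO and 100% = nicardipine control wells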
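Test system: IgMXP3 (ABCG2) plus far-red-tagged CCRF-Adr (ABCB1) cells. Reagent: JC-1 dye as substrate. Timing: 10 min exposure at 25 °C with rotation, no wash. Measured by: flow cytometric JC-1 green MFI at 530 nm. Read-out: percent efflux inhibition, scaled nicardipine 100% to DMSO 0%. Control set: nicardipine and DMSO wells.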
Arbovirus anti – antivirals against arbovirus infection | arbovirus infection cell-based antiviral screen | inhibition, % at 10 µM | 200,000 tested, 0.37% active; in the data active = inhibition above about 30%
Rad51 HR inh – blocks human Rad51 in homologous recombination; Q06609; hRad51 DNA strand exchange, fluorescence dequenching; inhibition, % at 10 µM; 200,000 tested, 0.085% active; AID 1385;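 active = inhibition above 40% at the single screening dose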;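 also: 0% = DMSO control wells and 100% = blanks with heterologous ssDNA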
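material = hRad51 filaments on single-stranded DNA | reagent = Donor/quencher-labelled 47-bp dsDNA substrate | compound = 10 µM final, single point | schedule = strand-exchange reaction 15 min at room temperature | measured by = fluorescein emission 520 nm, excitation 485 nm | read-out basis = % inhibition versus plate control and blank means | benchmarks = plate controls and plate blanks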
MDM2 E3 inh – blocks human Mdm2 ubiquitin ligase activity; 210,000 tested, 0.11% active; signal enhancement, % at 5 µM; cell-based MDM2 ubiquitination luciferase reporter, 2 h; 0 = plate control, 100 = twice control, blank-subtracted;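 active = signal enhancement of 30% or more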;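 also: luminescence tracks abundance of the self-degrading MDM2-luciferase fusion protein; higher signal means inhibition of MDM2 E3 ligase activity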
Target sequence (Q00987 whole entry, looked up, the tested form may be a part): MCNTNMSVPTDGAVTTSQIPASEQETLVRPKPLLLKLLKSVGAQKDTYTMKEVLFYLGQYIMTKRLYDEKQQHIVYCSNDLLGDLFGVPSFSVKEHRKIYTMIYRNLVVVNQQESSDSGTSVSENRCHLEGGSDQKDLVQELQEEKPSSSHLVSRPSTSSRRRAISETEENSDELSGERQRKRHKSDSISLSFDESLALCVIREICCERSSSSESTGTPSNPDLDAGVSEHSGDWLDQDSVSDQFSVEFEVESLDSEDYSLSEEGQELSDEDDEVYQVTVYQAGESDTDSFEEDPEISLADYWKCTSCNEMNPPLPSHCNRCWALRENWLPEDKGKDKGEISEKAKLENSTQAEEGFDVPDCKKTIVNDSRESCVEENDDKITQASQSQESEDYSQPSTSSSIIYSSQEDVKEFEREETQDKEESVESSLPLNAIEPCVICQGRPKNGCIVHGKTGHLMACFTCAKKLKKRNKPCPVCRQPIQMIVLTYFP
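Buffer or medium: Cells held in DMEM | Assay system: Stable mammalian line carrying autodegrading MDM2–luciferase fusion reporter | Quantity: 2000 cells/well | Times: 4 h settle plus 2 h compound, 37 °C | Doses: One concentration, 5 µM, with 0.2% DMSO | Technique: Luminescence with SteadyLite reagent, 15 min at room temperature | Benchmarks: Plate controls and plate blanks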
* hit, by the source's call; . = no result given.

SMILES | ABCB1 block | ABCG2 inh | Arbovirus anti | Rad51 HR inh | MDM2 E3 inh
Cc1cccc(N2C(=O)NC(=O)/C(=C\c3cccn3-c3ccc(Cl)cc3)C2=O)c1 | 1 | 3 | 2 | -8 | 40*
O=C(CNC1CCCC1)Nc1ccc(N2CCCCCC2)cc1 | 1 | 2 | -12 | 6 | -7
CN1CCN(c2ccc(/C=C3\C(=O)NC(=S)N(c4cccc(Br)c4)C3=O)o2)CC1 | 1 | 19 | 37* | -407 | 21
C=CCn1c(O)c(C(CC)=NCC2CCCO2)c(=O)[nH]c1=O (centres undefined) | . | . | . | . | -4
O=C1NC(=O)N(CCc2ccc(F)cc2)C(=O)/C1=C\C=C\c1ccccc1 | -1 | -3 | -31 | 6 | 50*
Cc1ccc(-c2nc3ccccc3c(=O)n2-c2cccnc2)cc1 | 0 | 2 | 4 | 3 | 34*
CC1(C)CSC(=NCc2ccccc2)N1 | 1 | 6 | -2 | 0 | -15
COc1ccc(CCN(C)Cc2ccc(F)cc2F)cc1OC | 0 | 1 | 71* | -8 | -24
Cc1ccc(N2C(=O)NC(=O)/C(=C\C=C\c3ccco3)C2=O)cc1C | 4 | 1 | -1 | -51 | 53*
COc1ccccc1N1CCN(Cc2cc(C)c(C)cc2O)CC1 | 1 | 2 | 32* | . | -7
C=CCn1c(O)c(C(C)=NC2CCN(Cc3ccccc3)CC2)c(=O)[nH]c1=O | . | . | . | 13 | .
Cc1oc2ccc(OC(=O)N(C)C)cc2c1C(=O)OC(C)C | 0 | 9 | 32* | -8 | -3
CCN(CC)c1ccc(CN(C)CCc2ccc(OC)c(OC)c2)cc1 | 2 | 2 | -15 | -4 | -18
COc1cccc(C2=NOC(C(=O)N3CCC4(CC3)OCCO4)C2)c1 (centres undefined) | 1 | 2 | 3 | 87* | -25
CCOC(=O)c1c(-c2ccc(OC)cc2)oc2ccc(OC(=O)N(C)C)cc12 | 2 | 8 | -8 | -8 | -9
NC(=O)c1c(NC(=O)c2ccc(S(=O)(=O)N(CCCl)CCCl)cc2)sc2c1CCCCC2 | 0 | -3 | -9 | 5 | 0
C=C1C(=O)O[C@H]2C[C@@H](C)[C@@H]3C=CC(=O)[C@@]3(C)C[C@H]12 | . | . | . | . | 35*
Cc1cc(C)cc(N2C(=O)NC(=O)/C(=C/c3cccn3-c3ccc(Cl)cc3)C2=O)c1 | -1 | -7 | -36 | . | .
Cc1cccc(N2C(=O)NC(=O)/C(=C\C=C\c3ccco3)C2=O)c1 | . | . | . | -1 | 16
Cc1ccccc1NC1(C#N)CCCCC1 | 0 | 0 | 17 | -1 | -25
C=C1C(=O)O[C@@H]2C[C@@H](C)[C@@H]3C4OC4C(=O)[C@@]3(C)[C@@H](O)[C@H]12 (some centres undefined) | . | . | . | -12 | 31*
Cc1nn(Cc2ccccc2)c(Cl)c1C(=O)NC1CCCc2ccccc21 (centres undefined) | 2 | 11 | 30* | -3 | -12
C=CCN1C(=O)NC(=O)/C(=C/C=C/c2ccccc2)C1=O | -1 | -3 | 3 | -24 | 17
C=C1C(=O)O[C@@H]2C[C@@H](C)[C@@H]3C=CC(=O)[C@@]3(C)[C@@H](OC(=O)CC(=O)O[C@H]3[C@@H]4C(=C)C(=O)O[C@@H]4C[C@@H](C)[C@@H]4C=CC(=O)[C@]43C)[C@H]12 | . | . | . | -7 | -12
